From PubChem BioAssay
CXCR6 block: inhibitors of human CXCR6 receptor | CHO-K1 PathHunter CXCR6 beta-arrestin, luminescence | AID 602244 | inhibition, % at 20 µM | 360,000 compounds, 0.36% hits; in the data active = inhibition above about 34%, passing the limit was not always enough;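 also: antagonist mode with CXCL16 agonist at 10 nM final; 0% = 10 nM CXCL16 with DMSO and 100% = unstimulated wells without agonist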
Target sequence (O00574 whole entry, looked up): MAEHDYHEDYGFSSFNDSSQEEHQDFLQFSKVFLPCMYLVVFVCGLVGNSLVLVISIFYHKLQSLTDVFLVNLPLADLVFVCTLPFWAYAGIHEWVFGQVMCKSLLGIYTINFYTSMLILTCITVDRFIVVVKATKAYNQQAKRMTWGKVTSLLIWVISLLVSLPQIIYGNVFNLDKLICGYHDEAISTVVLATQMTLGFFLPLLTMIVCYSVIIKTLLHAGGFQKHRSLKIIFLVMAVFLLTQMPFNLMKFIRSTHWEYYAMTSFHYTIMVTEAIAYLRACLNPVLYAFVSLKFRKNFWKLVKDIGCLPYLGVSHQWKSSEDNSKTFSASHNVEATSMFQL
APJ ag: APJ receptor agonism | CHO-K1 APJ PathHunter beta-arrestin, luminescence; 0% DMSO wells, 100% apelin | activation, % at 20 µM | 330,000 compounds, 0.11% hits;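 active = activation more than six SD over the plate average, tested at 20 µM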;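 also: 0% = DMSO alone and 100% = apelin-13 at 10 nM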
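Test system: CHO-K1 APJ beta-arrestin complementation cell line. Amount: cell density 1000 per well. Controls: DMSO negative, 10 nM Apelin-13 positive. Signal: luminescent beta-gal fragment complementation, chemiluminescent substrate. Read-out basis: agonist-driven arrestin binding to APJ. Timing: compound stimulation 90 min at 25 °C, detection 60 min.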
HTR2A ag: mouse HTR2A agonism via beta-arrestin recruitment | activation, % at 7.6 µM | P35363 | 360,000 compounds, 0.66% hits | CHO-K1 mHTR2A beta-arrestin complementation, luminescence; percent of 30 µM serotonin response;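 active = activation above a run cutoff, the mean activation of all tested compounds plus 3 SD, cut at about 14% in these data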;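 also: 0% = plate median of compound wells and 100% = 30 µM serotonin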
CCR6 antagonist: antagonists of human CCR6 receptor. CHO-K1 CCR6 PathHunter beta-arrestin, luminescence, CCL20-stimulated. 340,000 compounds, 0.49% hits. P51684. inhibition, % at 20 µM;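 active = compounds whose inhibition of the agonist-driven luminescence signal at 20 µM reaches about 50%, limit read from the data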;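 also: cells stimulated with CCL20 at 14 nM final; plate controls were DMSO with CCL20 for no effect and DMSO without agonist for full effect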
APJ antagonist: blocks the human apelin receptor APJ; P35414; CHO-K1 APJ beta-arrestin complementation, luminescence; inhibition, % at 20 µM; 330,000 compounds, 0.32% hits; AID 2521;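 active = inhibition above about 40% at 20 µM, limit read from the data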;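 also: cells challenged with 10 nM apelin-13 agonist together with compound; plate controls were apelin-13 plus DMSO wells for no effect and DMSO wells lacking apelin-13 for full effect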
EBI2 block: antagonists of human EBI2 receptor; EBI2 beta-arrestin recruitment, luminescence, 7a,25-OHC stimulated; inhibition, % at 5 µM; 360,000 compounds, 0.81% hits; in the data active = inhibition above about 38%;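 also: enzyme fragment complementation signal reports receptor beta-arrestin coupling in cells; 0% = agonist plus DMSO wells and 100% = wells without agonist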
MOR ag counter: counter-screen for mouse HTR2A agonists: human mu opioid receptor agonists | shares compounds with HTR2A ag | U2OS OPRM1 beta-arrestin PathHunter, luminescence; DMSO 0%, DAMGO 9.3 µM 100% | activation, % at 9.3 µM | 2,300 compounds, 5.3% hits;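 active = mean activation above the mean of DMSO-only wells plus 3 SD, cut at about 0.5% in these data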
m5-HT2A ag conf: mouse HTR2A agonism confirmed; shares compounds with HTR2A ag; CHO-K1 PathHunter beta-arrestin recruitment, luminescence; DMSO 0%, 30 µM serotonin 100%; activation, % at 7.6 µM; 2,300 compounds, 19% hits;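 active = mean activation across triplicates above the hit threshold derived in the original primary screen, cut at about 15% in these data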
* marks the source's active call; other numbers are inactive results; ! = not confirmed by another sample. Most compounds without a hit are left out; they make up all but 2.1% or so of the library.

For C=C1c2ccccc2O[C@H](C(=O)OCC)[C@H]1OC the results were CXCR6 block 6, HTR2A ag -2, CCR6 antagonist 9 and EBI2 block -10.
Screening N#C/C(=C\c1c[nH]c2ccccc12)C(N)=O returned CXCR6 block -8, APJ ag -1, HTR2A ag 3, CCR6 antagonist -3, APJ antagonist -4 and EBI2 block 4.
Screening CCN(CC(=O)Nc1ccccc1OC)C(=O)c1ccc(NC(=O)c2cccs2)cc1 returned CXCR6 block 2, APJ ag 0, HTR2A ag -3, CCR6 antagonist 2, APJ antagonist 1 and EBI2 block 6.
CC(C)c1ccc(CN(C(=O)c2cccs2)C2CCS(=O)(=O)C2)cc1 (stereo unspecified) was read as CXCR6 block 5, APJ ag 0, HTR2A ag 15*, CCR6 antagonist 23, APJ antagonist 18, EBI2 block 14, MOR ag counter -1 and m5-HT2A ag conf -4.
C=C(C)c1cccc(C(C)(C)NC(=O)Nc2cc(C)ccn2)c1 was read as CXCR6 block 0, APJ ag -1, HTR2A ag 35*, CCR6 antagonist 11, APJ antagonist -13, EBI2 block 18, MOR ag counter 0 and m5-HT2A ag conf 30*.
`CCC(=O)Nc1nnc(S(=O)(=O)N(C)c2cc(C)cc(C)c2)s1` gave CXCR6 block 2, APJ ag 0, HTR2A ag -8, CCR6 antagonist 6, APJ antagonist -9 and EBI2 block 3.
O=C1CC(=O)N(CCNc2ncc(C(F)(F)F)cc2Cl)C(=O)N1 was read as CXCR6 block 6, APJ ag 3, HTR2A ag 9, CCR6 antagonist 6, APJ antagonist 1 and EBI2 block 7.
COCCC(=O)N1CCc2ccc(NC(=O)c3ccc(C(F)(F)F)cc3)cc2C1 was read as CXCR6 block -13, APJ ag -4, HTR2A ag 32*, CCR6 antagonist 4, APJ antagonist 8, EBI2 block 22, MOR ag counter 1.2* and m5-HT2A ag conf 1.
For O=C1/C(=C\c2ccccc2)CCC/C1=C/c1ccccc1 the results were CXCR6 block 3, HTR2A ag -1, CCR6 antagonist 15 and EBI2 block -8.
Screening CS(=O)(=O)N(CC(=O)Nc1cccc([N+](=O)[O-])c1)c1cccc(F)c1 returned CXCR6 block 7, APJ ag -3, HTR2A ag -5, CCR6 antagonist 13, APJ antagonist -6 and EBI2 block 2.
For CC(=O)N1CCN(c2nnc(-c3ccccc3)c3ccccc23)CC1 the results were CXCR6 block 4, APJ ag -1, HTR2A ag -4, CCR6 antagonist 3, APJ antagonist -4 and EBI2 block -10.
`COc1cccc(-n2c(-c3ccccc3)c[nH]c2=S)c1` gave CXCR6 block -17, APJ ag 1, HTR2A ag 22*, CCR6 antagonist -2, APJ antagonist 3, EBI2 block -6, MOR ag counter 0.5* and m5-HT2A ag conf 3.
Screening CS(=O)(=O)N1CCN(C(=O)COc2ccccc2)CC1 returned CXCR6 block 0, APJ ag -3, HTR2A ag -1, CCR6 antagonist -7, APJ antagonist -4 and EBI2 block -3.
`CCc1nc2c(OCC(=O)c3ccc(F)cc3)cccn2c1N(C)C(=O)C(C)C` gave CXCR6 block -1, HTR2A ag 24*, EBI2 block -4, MOR ag counter 0 and m5-HT2A ag conf -5.
Screening O=C1CN(C(=O)CSc2nnc(Nc3ccccc3)s2)c2ccccc2N1 returned CXCR6 block -5, APJ ag -3, HTR2A ag 2, CCR6 antagonist 3, APJ antagonist -5 and EBI2 block 1.
For COc1ccccc1OCCn1ccnc1 the results were CXCR6 block 2, APJ ag -2, HTR2A ag 16*, CCR6 antagonist -3, APJ antagonist -8, EBI2 block -3, MOR ag counter -1 and m5-HT2A ag conf -6.
CCOc1cc(C2C(C(C)=O)=C(C)Nc3ncnn32)ccc1O (stereo unspecified) was read as CXCR6 block 6, APJ ag -2, HTR2A ag 15*, CCR6 antagonist 10, APJ antagonist 7, EBI2 block -2, MOR ag counter -1 and m5-HT2A ag conf -3.
Screening Cc1cccc(N2CCN(C(=O)c3cc4ccccc4oc3=O)CC2)c1C returned CXCR6 block -4, APJ ag -1, HTR2A ag 16*, CCR6 antagonist -5, APJ antagonist 8, EBI2 block 2, MOR ag counter 0 and m5-HT2A ag conf -5.
Screening COc1ccccc1-c1nc2c(c(SCC(=O)N3CCCCC3)n1)Cc1c(CO)cnc(C)c1O2 returned CXCR6 block 4, APJ ag 1, HTR2A ag 15*, CCR6 antagonist 7, APJ antagonist -4, EBI2 block -6, MOR ag counter 0 and m5-HT2A ag conf -3.
O=C(Nc1ccccn1)c1ccc(S(=O)(=O)N2CCCCCC2)cc1 was read as CXCR6 block 1, APJ ag -4, HTR2A ag 15*, CCR6 antagonist 10, APJ antagonist 12, EBI2 block -1, MOR ag counter 0 and m5-HT2A ag conf -3.
Screening COc1ccc(C(=O)N/C=C/n2cnc3cc(C(F)(F)F)ccc32)cc1 returned CXCR6 block 1, APJ ag -2, HTR2A ag -3, CCR6 antagonist 5, APJ antagonist 1 and EBI2 block 21.
Screening Cc1cc(C)c(CN2CCN(C(=O)Cn3cnc4c(NCc5ccccc5)ncnc43)CC2)c(C)c1 returned CXCR6 block 1, HTR2A ag 22*, CCR6 antagonist 26, EBI2 block -4 and m5-HT2A ag conf 8.
O=C(Nc1ccc(Br)cc1)C1CCN(C(=O)c2ccc(F)cc2)CC1 was read as CXCR6 block 0, APJ ag 0, HTR2A ag -5, CCR6 antagonist -7, APJ antagonist 7 and EBI2 block 6.
